# From ChEMBL document CHEMBL5058577, “EUbOPEN Chemogenomics Library 2 (Multiplex)” (2022)
# Tested on: Fibroblast
# Assay: Multiplex assay against human fibroblast
# Assay type: toxicity, cell-based
# In short: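 On a CQ1 microscope at 37°C and 5% CO2, live cells were imaged after compound addition. They had been stained at seeding with Hoechst33342, BioTracker Green Microtubule Cytoskeleton Dye, MitoTracker Red and Annexin V Alexa Fluor 680. CellPathfinder machine-learning gating assigned cells to Hoechst high-intensity objects or normal cells, normal cells to healthy, pyknosed or fragmented nuclei, and pyknosed cells to mitotic or apoptotic. Tubulin, mitochondrial-mass and membrane-permeability phenotypes are per cents of healthy-nucleus cells.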
# [1] = 12 h, 1 µM, compound concentration 1 uM, replicate 1
# [2] = 12 h, 1 µM, compound concentration 1 uM, replicate 2
# [3] = 12 h, 10 µM, compound concentration 10 uM, replicate 1
# [4] = 12 h, 10 µM, compound concentration 10 uM, replicate 2
# [5] = 24 h, 1 µM, compound concentration 1 uM, replicate 1
# [6] = 24 h, 1 µM, compound concentration 1 uM, replicate 2
# [7] = 24 h, 10 µM, compound concentration 10 uM, replicate 1
# [8] = 24 h, 10 µM, compound concentration 10 uM, replicate 2
# [9] = 48 h, 1 µM, compound concentration 1 uM, replicate 1
# [10] = 48 h, 1 µM, compound concentration 1 uM, replicate 2
# [11] = 48 h, 10 µM, compound concentration 10 uM, replicate 1
# [12] = 48 h, 10 µM, compound concentration 10 uM, replicate 2
compound,measurement,setting,value
CC(C)(C)c1ccc(CSc2cnn(C(C)(C)C)c(=O)c2Cl)cc1 [PYRIDABEN],Population Apoptotic (%),[1],46%
same,Population Fragmented Nuclei (%),[1],15%
same,Population Healthy Nuclei (%),[1],66%
same,Population Hoechst High Intensity Objects (%),[1],1%
same,Population Membrane Permeable-Phenotype (%),[1],3%
same,Population Mitochondria Different-Phenotype (%),[1],1%
same,Population Mitotic Cells (%),[1],53%
same,Population Normal (%),[1],98%
same,Population Pyknosed Nuclei (%),[1],17%
same,Population Tubulin-Different-Phenotype (%),[1],28%
same,Total Cell Count,[1],148
same,Population Apoptotic (%),[2],44%
same,Population Fragmented Nuclei (%),[2],27%
same,Population Healthy Nuclei (%),[2],47%
same,Population Hoechst High Intensity Objects (%),[2],4%
same,Population Membrane Permeable-Phenotype (%),[2],12%
same,Population Mitochondria Different-Phenotype (%),[2],7%
same,Population Mitotic Cells (%),[2],55%
same,Population Normal (%),[2],95%
same,Population Pyknosed Nuclei (%),[2],25%
same,Population Tubulin-Different-Phenotype (%),[2],57%
same,Total Cell Count,[2],142
same,Population Apoptotic (%),[3],25%
same,Population Fragmented Nuclei (%),[3],11%
same,Population Healthy Nuclei (%),[3],68%
same,Population Hoechst High Intensity Objects (%),[3],4%
same,Population Membrane Permeable-Phenotype (%),[3],2%
same,Population Mitochondria Different-Phenotype (%),[3],5%
same,Population Mitotic Cells (%),[3],74%
same,Population Normal (%),[3],95%
same,Population Pyknosed Nuclei (%),[3],20%
same,Population Tubulin-Different-Phenotype (%),[3],35%
same,Total Cell Count,[3],139
same,Population Apoptotic (%),[4],47%
same,Population Fragmented Nuclei (%),[4],25%
same,Population Healthy Nuclei (%),[4],49%
same,Population Hoechst High Intensity Objects (%),[4],1%
same,Population Membrane Permeable-Phenotype (%),[4],12%
same,Population Mitochondria Different-Phenotype (%),[4],4%
same,Population Mitotic Cells (%),[4],52%
same,Population Normal (%),[4],98%
same,Population Pyknosed Nuclei (%),[4],25%
same,Population Tubulin-Different-Phenotype (%),[4],54%
same,Total Cell Count,[4],136
same,Population Apoptotic (%),[5],35%
same,Population Fragmented Nuclei (%),[5],17%
same,Population Healthy Nuclei (%),[5],71%
same,Population Hoechst High Intensity Objects (%),[5],0%
same,Population Membrane Permeable-Phenotype (%),[5],0%
same,Population Mitochondria Different-Phenotype (%),[5],2%
same,Population Mitotic Cells (%),[5],64%
same,Population Normal (%),[5],99%
same,Population Pyknosed Nuclei (%),[5],11%
same,Population Tubulin-Different-Phenotype (%),[5],20%
same,Total Cell Count,[5],148
same,Population Apoptotic (%),[6],36%
same,Population Fragmented Nuclei (%),[6],30%
same,Population Healthy Nuclei (%),[6],48%
same,Population Hoechst High Intensity Objects (%),[6],4%
same,Population Membrane Permeable-Phenotype (%),[6],7%
same,Population Mitochondria Different-Phenotype (%),[6],8%
same,Population Mitotic Cells (%),[6],63%
same,Population Normal (%),[6],95%
same,Population Pyknosed Nuclei (%),[6],21%
same,Population Tubulin-Different-Phenotype (%),[6],50%
same,Population Apoptotic (%),[7],56%
same,Population Fragmented Nuclei (%),[7],13%
same,Population Healthy Nuclei (%),[7],62%
same,Population Hoechst High Intensity Objects (%),[7],2%
same,Population Membrane Permeable-Phenotype (%),[7],1%
same,Population Mitochondria Different-Phenotype (%),[7],7%
same,Population Mitotic Cells (%),[7],43%
same,Population Normal (%),[7],97%
same,Population Pyknosed Nuclei (%),[7],23%
same,Population Tubulin-Different-Phenotype (%),[7],40%
same,Total Cell Count,[7],139
same,Population Apoptotic (%),[8],54%
same,Population Fragmented Nuclei (%),[8],28%
same,Population Healthy Nuclei (%),[8],48%
same,Population Hoechst High Intensity Objects (%),[8],0%
same,Population Membrane Permeable-Phenotype (%),[8],9%
same,Population Mitochondria Different-Phenotype (%),[8],9%
same,Population Mitotic Cells (%),[8],45%
same,Population Normal (%),[8],99%
same,Population Pyknosed Nuclei (%),[8],22%
same,Population Tubulin-Different-Phenotype (%),[8],53%
same,Total Cell Count,[8],136
same,Population Apoptotic (%),[9],50%
same,Population Fragmented Nuclei (%),[9],27%
same,Population Healthy Nuclei (%),[9],62%
same,Population Hoechst High Intensity Objects (%),[9],1%
same,Population Membrane Permeable-Phenotype (%),[9],0%
same,Population Mitochondria Different-Phenotype (%),[9],4%
same,Population Mitotic Cells (%),[9],50%
same,Population Normal (%),[9],98%
same,Population Pyknosed Nuclei (%),[9],9%
same,Population Tubulin-Different-Phenotype (%),[9],28%
same,Total Cell Count,[9],164
same,Population Apoptotic (%),[10],45%
same,Population Fragmented Nuclei (%),[10],43%
same,Population Healthy Nuclei (%),[10],41%
same,Population Hoechst High Intensity Objects (%),[10],4%
same,Population Membrane Permeable-Phenotype (%),[10],6%
same,Population Mitochondria Different-Phenotype (%),[10],15%
same,Population Mitotic Cells (%),[10],54%
same,Population Normal (%),[10],95%
same,Population Pyknosed Nuclei (%),[10],15%
same,Population Tubulin-Different-Phenotype (%),[10],63%
same,Total Cell Count,[10],153
same,Population Apoptotic (%),[11],72%
same,Population Fragmented Nuclei (%),[11],19%
same,Population Healthy Nuclei (%),[11],62%
same,Population Hoechst High Intensity Objects (%),[11],4%
same,Population Membrane Permeable-Phenotype (%),[11],0%
same,Population Mitochondria Different-Phenotype (%),[11],8%
same,Population Mitotic Cells (%),[11],28%
same,Population Normal (%),[11],95%
same,Population Pyknosed Nuclei (%),[11],18%
same,Population Tubulin-Different-Phenotype (%),[11],49%
same,Total Cell Count,[11],143
same,Population Apoptotic (%),[12],63%
same,Population Fragmented Nuclei (%),[12],36%
same,Population Healthy Nuclei (%),[12],48%
same,Population Hoechst High Intensity Objects (%),[12],5%
same,Population Membrane Permeable-Phenotype (%),[12],8%
same,Population Mitochondria Different-Phenotype (%),[12],10%
same,Population Mitotic Cells (%),[12],36%
same,Population Normal (%),[12],94%
same,Population Pyknosed Nuclei (%),[12],15%
same,Population Tubulin-Different-Phenotype (%),[12],58%
same,Total Cell Count,[12],131
